Compound activity: PubChem, several laboratories
A selection: hits, their analogues and other compounds. The true share with any hit is near 1.9%.
Arr AP2 block = human beta-arrestin and AP2 interaction inhibition. 0.31% of 340,000 active. AID 504490. FITC-arrestin peptide / GST-AP2 beads, flow cytometry; AP2 beta2 appendage carries R879A mutation. inhibition, % at 10 µM;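 active means inhibition above a set limit, near 3 SD of compounds lacking own fluorescence, cut at about 54% in these data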
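system = GST-tagged AP2 beta2-adaptin appendage (R879A) on 4 µm glutathione beads | reagent = FITC-labelled arrestin peptide probe, 50 nM final | schedule = compound with beads 12 min RT, then probe 1 h RT | signal = HyperCyt-sampled flow cytometry, FL1 channel, ex 488/em 535 nm | read-out = percent response from loss of bead-bound FITC fluorescence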
sPLA2-III inh = Inhibits HGIII-sPLA2 liposome hydrolysis, primary screen; 0.56% of 370,000 active; QFRET BODIPY PC-A2 liposome hydrolysis, fluorescence; inhibition, % at 12.2 µM; AID 743126; Q9NZ20;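 active means inhibition above mean plus 3 SD of compounds lying within the high and low control bounds, cut at about 19% in these data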
PLC-gamma1 inh = inhibitors of human phospholipase C gamma1; inhibition, % at 12.2 µM; P19174; purified PLC-gamma1, fluorogenic substrate, fluorescence; 0.84% of 370,000 active; in the data active means inhibition above about 9.5%
procasp7 counter = counter-screen for procaspase-3 activators: activators of human procaspase-7; recombinant procaspase-7, Ac-DEVD-pNA absorbance 405 nm; D23A/D198A/D206A triple mutant, cannot self-cleave; scale: DMSO 0, 5 µM enzyme 100; 0.093% of 330,000 active; AID 463210; P55210; activation, % at 8.5 µM;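 active means percent activation above the screen-wide mean plus 3 SD, cut at about 25% in these data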
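buffer or medium = Zinc-free HEPES/NaCl buffer, pH 7.4 | material = Procaspase-7 triple mutant (PC-7 D3A) | input = 2 µM procaspase-7 mutant as dispensed | signal = Epi-absorbance of released pNA at 405 nm, two timepoints | timing = 1 h preincubation, 2 h reaction | replicates = singlicate compound testing | evaluation = % activation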
PLC-beta3 inh = blocks human PLC-beta3 enzyme activity. Purified PLC-beta3, fluorogenic substrate, fluorescence. inhibition, % at 12.2 µM. 0.18% of 370,000 active. AID 720704; in the data active means inhibition above about 11%
Target sequence (Q01970 whole entry, looked up): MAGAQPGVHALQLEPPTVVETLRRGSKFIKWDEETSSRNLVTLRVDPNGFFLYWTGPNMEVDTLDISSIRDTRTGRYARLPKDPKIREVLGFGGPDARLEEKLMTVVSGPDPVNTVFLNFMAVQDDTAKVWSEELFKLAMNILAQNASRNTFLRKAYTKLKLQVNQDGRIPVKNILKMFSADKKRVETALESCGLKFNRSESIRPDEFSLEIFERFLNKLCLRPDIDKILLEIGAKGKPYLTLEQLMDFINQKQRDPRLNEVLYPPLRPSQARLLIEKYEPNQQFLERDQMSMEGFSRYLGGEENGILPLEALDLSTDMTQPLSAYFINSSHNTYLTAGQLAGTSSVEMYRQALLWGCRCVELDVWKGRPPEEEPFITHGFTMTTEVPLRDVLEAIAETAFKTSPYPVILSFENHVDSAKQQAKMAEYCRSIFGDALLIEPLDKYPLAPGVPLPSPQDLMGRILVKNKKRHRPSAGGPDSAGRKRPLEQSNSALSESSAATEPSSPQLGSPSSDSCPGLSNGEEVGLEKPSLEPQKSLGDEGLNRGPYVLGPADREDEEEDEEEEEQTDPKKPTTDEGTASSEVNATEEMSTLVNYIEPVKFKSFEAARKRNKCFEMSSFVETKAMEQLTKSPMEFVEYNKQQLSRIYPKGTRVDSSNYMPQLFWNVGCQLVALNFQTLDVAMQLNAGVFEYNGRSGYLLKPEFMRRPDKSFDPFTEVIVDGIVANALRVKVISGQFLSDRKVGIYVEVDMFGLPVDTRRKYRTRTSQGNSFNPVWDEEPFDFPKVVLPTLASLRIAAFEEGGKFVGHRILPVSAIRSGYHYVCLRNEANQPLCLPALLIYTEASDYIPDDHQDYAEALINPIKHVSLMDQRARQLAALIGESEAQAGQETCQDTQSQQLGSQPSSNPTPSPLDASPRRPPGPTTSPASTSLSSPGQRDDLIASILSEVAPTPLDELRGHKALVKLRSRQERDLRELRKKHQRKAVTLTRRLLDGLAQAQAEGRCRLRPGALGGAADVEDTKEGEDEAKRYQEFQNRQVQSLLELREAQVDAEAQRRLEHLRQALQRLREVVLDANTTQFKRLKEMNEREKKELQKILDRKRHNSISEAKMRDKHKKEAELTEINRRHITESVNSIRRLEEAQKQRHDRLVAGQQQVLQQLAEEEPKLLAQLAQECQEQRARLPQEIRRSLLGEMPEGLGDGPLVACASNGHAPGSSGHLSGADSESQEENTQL
proCasp3 act = activators of human procaspase-3; recombinant procaspase-3 D3A, Ac-DEVD-pNA absorbance 405 nm; activation, % at 8.5 µM; AID 463141; 0.11% of 330,000 active; P42574;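 active means activation above the mean of all tested compounds plus 3 SD, cut at about 21% in these data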
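Test system: Procaspase-3 D3A mutant; medium: Zinc-free HEPES/NaCl buffer with 0.01% Triton X-100 at pH 7.4; reagent: DEVD-pNA substrate; doses: one concentration, 8.5 µM nominal, 0.8% DMSO; times: 1 h preincubation plus 2 h reaction at 25 °C; signal: Epi-absorbance at 405 nm of released p-nitroaniline, 0 and 120 min; replicates: singlicate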
Arr AP2 CP1 = inhibitors of human beta-arrestin and AP2 interaction; AID 504908; 2% of 1,300 active; shares compounds with Arr AP2 block; GST-AP2 beads, FITC arrestin peptide binding, flow cytometry; GST-fused beta2-adaptin appendage, R879A mutant; inhibition, % at 10 µM;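 active means inhibition above a set limit, roughly 3 SD of non-fluorescent compound noise, cut at about 38% in these data; inactive means inhibition at or below that limit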;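 further: loss of bead fluorescence from 50 nM FITC arrestin peptide bound to appendage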
GST-FITC bead = disrupts GST binding to glutathione beads, arrestin-AP2 artifact. GST-fluorescein binding to GSH beads, fluorescence, counter-screen. shares compounds with Arr AP2 block. inhibition, % at 10 µM. 2% of 1,300 active;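 active means inhibition above 50%, about 3 SD of the inhibition seen with non-fluorescent compounds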;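 further: fluorescein maleimide labelled GST captured on 4 micron glutathione beads; higher means more loss of bead fluorescence from quenching or blocked binding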
Large screens that a line does not name were inactive (follow-up assays come after a bar, where shown).

O=C(O)CCC(=O)NNC(=O)c1cccc(Br)c1	Arr AP2 block 58 | Arr AP2 CP1 inactive | GST-FITC bead inactive
CCOC(=O)n1c(O)c(N=NC(N)=S)c2cc(C)ccc21	Arr AP2 block 54 | Arr AP2 CP1 inactive | GST-FITC bead inactive
O=C(NC1CC1)c1ccc(Cl)c(S(=O)(=O)N2CCOCC2)c1	none
CCOc1ccc(/C=N/NC(=O)Cc2csc(Nc3cccc(C(F)(F)F)c3)n2)cc1	Arr AP2 block 86 | Arr AP2 CP1 inactive | GST-FITC bead inactive
Cc1sc2ccccc2c1CNC[C@H]1O[C@@H](n2ccc(N)nc2=O)[C@H](O)[C@@H]1O	none (no result: Arr AP2 block, procasp7 counter, proCasp3 act)
CC(OC(=O)c1ccc(Cl)nc1)C(=O)NCc1ccc2c(c1)OCO2 (stereo not drawn)	Arr AP2 block 61.3 | Arr AP2 CP1 inactive | GST-FITC bead inactive
Cc1[nH]c2ccccc2c1-c1csc(NC(=O)CN2CCOCC2)n1	Arr AP2 block 56.7 | Arr AP2 CP1 inactive | GST-FITC bead inactive
O=C(N/N=C/c1ccco1)c1cc(-c2ccc3ccccc3c2)n[nH]1	Arr AP2 block 55.7 | Arr AP2 CP1 inactive | GST-FITC bead inactive
COc1cccc(NC(=O)Nc2ccc(Cc3ccncc3)cc2)c1	none
COc1cc(/C=N/NC(=O)c2cccnc2)ccc1OCC(=O)Nc1ccc(C)cc1	Arr AP2 block 91 | Arr AP2 CP1 inactive | GST-FITC bead inactive
CN1c2ccccc2N(C)C1(C)c1ccccc1	Arr AP2 block 67.0 | Arr AP2 CP1 61.6 | GST-FITC bead inactive
CN(Cc1nccs1)C(=O)C1CCC(=O)N(CCCc2ccccc2)C1 (stereo not drawn)	Arr AP2 block 57.2 (no result: procasp7 counter, proCasp3 act) | Arr AP2 CP1 inactive | GST-FITC bead inactive
CCN1/C(=C/c2ccc3cc(C)ccc3[n+]2C)Sc2ccc3sccc3c21	Arr AP2 block 78 (no result: procasp7 counter, proCasp3 act) | Arr AP2 CP1 68 | GST-FITC bead inactive
CC(=O)c1ccc(NC(=O)C2C3C=CC(C3=C(c3ccccc3)c3ccccc3)C2C(=O)O)cc1 (stereo not drawn)	Arr AP2 block 55.8 | Arr AP2 CP1 inactive | GST-FITC bead inactive
Cc1cc(C)nc(NS(=O)(=O)c2ccc(NC(=S)NC(=O)c3ccco3)cc2)n1	Arr AP2 block 57.8 | Arr AP2 CP1 inactive | GST-FITC bead inactive
CN1CCN(S(=O)(=O)c2cc([N+](=O)[O-])ccc2N/N=C/c2ccc(Cl)cc2)CC1	Arr AP2 block 98 | Arr AP2 CP1 inactive | GST-FITC bead inactive
CC1(C(=O)Nc2ccc(F)cc2F)CCN1C(=O)Cc1ccc(Cl)cc1Cl (stereo not drawn)	none (no result: Arr AP2 block, procasp7 counter, proCasp3 act)
CCC(=O)Nc1ccc(-c2ccc(N3CCN(C)CC3)nn2)cc1	Arr AP2 block 55 (no result: sPLA2-III inh, PLC-gamma1 inh, PLC-beta3 inh) | Arr AP2 CP1 inactive | GST-FITC bead inactive
CCOC(=O)C1=C(COC(=O)Cc2ccccc2F)NC(=O)NC1C (stereo not drawn)	none | Arr AP2 CP1 inactive | GST-FITC bead inactive
NC(=O)c1ccc(N=Cc2c(O)ccc3ccccc23)cc1	none
CCOC(=O)C1=C(COC(=O)Cc2ccc(Br)cc2)NC(=O)NC1C (stereo not drawn)	none | Arr AP2 CP1 inactive | GST-FITC bead inactive
CCOc1ccc(OCCCC(=O)N2CCN(S(=O)(=O)c3ccccc3C#N)CC2)cc1	Arr AP2 block 56.6 | Arr AP2 CP1 inactive | GST-FITC bead inactive
Nn1c(SCC(=O)NC2CCCCC2)nnc1-c1cc(-c2ccccc2)n[nH]1	none (no result: Arr AP2 block, procasp7 counter, proCasp3 act)
COc1ccc(OC)c(N=c2ssnc2Cl)c1	none
COc1ccc(C2=NCN(c3ccc(C)cc3)C(=S)N2)cc1	Arr AP2 block 80.5 | Arr AP2 CP1 inactive | GST-FITC bead inactive
CC(NC(=O)c1cc(S(=O)(=O)N2CCOCC2)ccc1N1CCCC1)c1ccc(Cl)c(Cl)c1 (stereo not drawn)	none | Arr AP2 CP1 inactive | GST-FITC bead inactive
CN1CCN(S(=O)(=O)c2cccc(C(=O)NC3CCCC3)c2)CC1	Arr AP2 block 60 | Arr AP2 CP1 inactive | GST-FITC bead inactive
CCOc1ccc(S(=O)(=O)N2CCOCC2)cc1NC(=O)c1ccccc1F	none
CCOC(=O)C1=C(COC(=O)CCc2ccc(CC)cc2)NC(=O)NC1C (stereo not drawn)	none | Arr AP2 CP1 inactive | GST-FITC bead inactive
CCC(C)(C)NC(=O)C(c1cccnc1)N(C(=O)c1csnn1)c1ccccc1 (stereo not drawn)	Arr AP2 block 54 | Arr AP2 CP1 inactive | GST-FITC bead inactive
C#CCNC(=O)c1ccc2sc([C@H]3C[C@H](O)[C@@H](CO)O3)nc2c1	none (no result: Arr AP2 block, procasp7 counter, proCasp3 act)
COc1cccc2c1cc1c(=O)n(CC(=O)NCCCN3CCN(C)CC3)nc(C)n12	Arr AP2 block 59.4 | Arr AP2 CP1 inactive | GST-FITC bead inactive
COc1cccc(CNC(=O)[C@H]2CCCN2C(=O)[C@H]2CCCN2C(=O)N2CCOCC2)c1	none (no result: Arr AP2 block, procasp7 counter, proCasp3 act)
COc1cc2c(cc1NC(=O)COCC(=O)O)oc1ccccc12	none (no result: procasp7 counter, proCasp3 act)
O=C1C2C3C=CC(c4ccccc4)(C2C(=O)N1c1cccc(Cl)c1)C1C(=O)N(c2cccc(Cl)c2)C(=O)C31 (stereo not drawn)	Arr AP2 block 61 | Arr AP2 CP1 inactive | GST-FITC bead inactive
O=[N+]([O-])c1ccc(NC(=S)N2CCN(S(=O)(=O)c3ccccc3)CC2)cc1	Arr AP2 block 70.9 (no result: procasp7 counter, proCasp3 act) | Arr AP2 CP1 inactive | GST-FITC bead inactive
CCOc1ncccc1C(=O)Nc1cc(S(=O)(=O)N2CCOCC2)ccc1OCC(F)(F)F	none | Arr AP2 CP1 inactive | GST-FITC bead inactive
CCOC(=O)/C(C#N)=C/c1c(Oc2cccc(C)c2)nc2c(C)cccn2c1=O	none
COc1ccc(N2C(=O)NC(NC(=O)C(C)(C)C)(C(F)(F)F)C2=O)cc1 (stereo not drawn)	none
CCOC(=O)C1=C(COC(=O)CCOc2ccccc2)NC(=O)NC1C (stereo not drawn)	none | Arr AP2 CP1 inactive | GST-FITC bead inactive
COc1ccc(Cn2c(C)c(C)c(C#N)c2NC(=O)Nc2cccc(Cl)c2)cc1	none
O=C(Nc1ccccc1N1CCCC1)c1cccc(S(=O)(=O)N2CCOCC2)c1	none
COc1cccc(-c2nnc(SC(C(=O)c3c[nH]c4ccccc34)c3ccccc3)n2C)c1 (stereo not drawn)	Arr AP2 block 98 | Arr AP2 CP1 inactive | GST-FITC bead inactive
CN(Cc1ccc(Cl)cc1)C(=O)c1cc(S(=O)(=O)N2CCOCC2)ccc1N1CCCC1	none | Arr AP2 CP1 inactive | GST-FITC bead inactive
CN(CCOc1ccc(Cl)cc1)C(=O)c1cc(S(=O)(=O)N2CCOCC2)ccc1N1CCCC1	none | Arr AP2 CP1 inactive | GST-FITC bead inactive
Cc1ccc(Cn2cc(CN3CC(N4CCCCC4)CS3(=O)=O)nn2)cc1 (stereo not drawn)	none (no result: Arr AP2 block, procasp7 counter, proCasp3 act)
N#Cc1sc2nc(-c3cccs3)cc(-c3ccc(Cl)cc3)c2c1N	Arr AP2 block 61.4 | Arr AP2 CP1 inactive | GST-FITC bead inactive
CC(C)CSc1nc2ccccc2n1CC(=O)O	Arr AP2 block 55 | Arr AP2 CP1 inactive | GST-FITC bead inactive
